According to ChEMBL document CHEMBL1138470, “Discovery and characterization of the N-phenyl-N'-naphthylurea class of p38 kinase inhibitors” (Bioorg Med Chem Lett, 2009):
Calls of active or inactive are those of the source. No cut-off for these calls is given here.

Columns and labels:
[1] = molecular target: T1, Mitogen-activated protein kinase 14 (Homo sapiens, UniProt Q16539)
Blood = assay: Inhibition of LPS-induced TNFalpha production in human whole blood; format: functional, tissue-based
Summary of the method: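 LPS-stimulated TNFα production in whole blood from human donors; IC50 reported as geometric mean of 4–12 donor experiments, SD typically ±50% of the value.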

THP-1 = assay: Inhibition of LPS-induced TNFalpha production in human THP1 cells; format: functional, cell-based
Summary of the method: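 LPS-stimulated TNFα release from THP-1 cells; IC50 values are means of 2–4 experiments, SD for n > 2 typically ±50% of the value.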

Mus musculus = assay: Inhibition of LPS-induced endotoxemia in mouse assessed as inhibition of TNFalpha production at 3 mg/kg, po; format: functional
Summary of the method: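 Mouse LPS-induced endotoxemia model; compound given orally at 3 mg/kg, and TNFα production is measured and expressed as percent inhibition.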

[2] = molecular target: T1, Mitogen-activated protein kinase 14; assay: Binding affinity to p38alpha assessed as inhibition of ATF2 phosphorylation preincubated for 4 hrs
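Throughout, for Tm: thermal denaturation measurement of the p38alpha–inhibitor complex, reporting its melting point as a readout of binding.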

T1 sequence (Q16539 whole entry): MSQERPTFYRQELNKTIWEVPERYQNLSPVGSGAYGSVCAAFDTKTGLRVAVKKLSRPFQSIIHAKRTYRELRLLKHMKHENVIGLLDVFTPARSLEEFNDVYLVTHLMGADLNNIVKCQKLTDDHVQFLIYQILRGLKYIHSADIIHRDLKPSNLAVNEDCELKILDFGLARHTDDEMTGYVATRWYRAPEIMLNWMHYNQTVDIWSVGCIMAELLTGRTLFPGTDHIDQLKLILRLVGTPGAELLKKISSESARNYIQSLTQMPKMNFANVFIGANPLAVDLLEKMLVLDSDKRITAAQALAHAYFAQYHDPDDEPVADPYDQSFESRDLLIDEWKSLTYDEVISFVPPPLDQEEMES

| Tm [1] [°C] | IC50 (Blood) [nM] | IC50 (THP-1) [nM] | IC50 [2] [nM] | Compound | Activity (Mus musculus) |
| --- | --- | --- | --- | --- | --- |
| 56.2 | 97 | 12 |  | COc1c(NC(=O)Nc2ccc(-c3ccc(CN4CCOCC4)nc3)c3ccccc23)cc(C(C)(C)C)cc1C(=O)N(C)C |  |
| 57.9 | 230 | 29 |  | Cn1nc(C(C)(C)C)cc1NC(=O)Nc1ccc(-c2ccc(CN3CCOCC3)nc2)c2ccccc12 |  |
| 58.1 | 110 | 8.5 |  | COC(=O)Nc1cc(C(C)(C)C)cc(NC(=O)Nc2ccc(-c3ccc(CN4CCOCC4)nc3)c3ccccc23)c1OC |  |
| 58.7 | 71 | 5.1 |  | CCC(=O)Nc1cc(C(C)(C)C)cc(NC(=O)Nc2ccc(-c3ccc(CN4CCOCC4)nc3)c3ccccc23)c1OC |  |
| 53.9 | 700 | 8.8 |  | CCc1ccc(C(C)(C)C)cc1NC(=O)Nc1ccc(-c2ccc(CN3CCOCC3)nc2)c2ccccc12 |  |
| 56.7 | 110 | 12 |  | COc1c(NC(N)=O)cc(C(C)(C)C)cc1NC(=O)Nc1ccc(-c2ccc(CN3CCOCC3)nc2)c2ccccc12 |  |
| 65.5 | 74 | 9.4 |  | COc1c(NC(=O)Nc2ccc(-c3ccc(CN4CCOCC4)nc3)c3ccccc23)cc(C(C)(C)C)cc1C(N)=O |  |

Further lines, the molecule ahead of its results:

| Compound | Tm [1] [°C] | IC50 (Blood) [nM] | IC50 (THP-1) [nM] | IC50 [2] [nM] | Activity (Mus musculus) |
| --- | --- | --- | --- | --- | --- |
| Cn1nc(C(C)(C)C)cc1NC(=O)Nc1ccc(OCCN2CCOCC2)c2ccccc12 | 54.5 | 10000 | 140 |  |  |
| Cc1ccc(-n2nc(C(C)(C)C)cc2NC(=O)Nc2ccc(OCCN3CCOCC3)c3ccccc23)cc1 [DORAMAPIMOD] |  | 780 | 18 |  | inactive |
| COc1ccc(C(C)(C)C)cc1NC(=O)c1cc2ccccc2o1 | 46.2 |  |  | > 10000 |  |
| Cc1ccc(-n2nc(C(C)(C)C)cc2NC(=O)Nc2ccc(-c3ccc(CN4CCOCC4)nc3)c3ccccc23)cc1 | 63.6 | 220 | 8 |  |  |
| Cc1ncc(-c2ccc(C(C)(C)C)cc2NC(=O)Nc2ccc(-c3ccc(CN4CCOCC4)nc3)c3ccccc23)cn1 | 56.6 | 350 | 29 |  |  |
| COc1ccc(C(C)(C)C)cc1NC(=O)Nc1cccc2ccccc12 | 50.3 |  |  | 3900 |  |
